Data reported in ChEMBL document CHEMBL1806484, “Design, synthesis and biological evaluation of tyrosine-based hydroxamic acid analogs as novel histone deacetylases (HDACs) inhibitors” (Bioorg Med Chem, 2011).

How the values were obtained:
Histone deacetylase 8 = target: T1, Histone deacetylase 8 (Homo sapiens, UniProt Q9BY41); assay: Inhibition of HDAC8 using fluorogenic Boc-Lys (acetyl)-AMC as substrate after 30 mins by fluorescence assay
T1 sequence (Q9BY41 whole entry): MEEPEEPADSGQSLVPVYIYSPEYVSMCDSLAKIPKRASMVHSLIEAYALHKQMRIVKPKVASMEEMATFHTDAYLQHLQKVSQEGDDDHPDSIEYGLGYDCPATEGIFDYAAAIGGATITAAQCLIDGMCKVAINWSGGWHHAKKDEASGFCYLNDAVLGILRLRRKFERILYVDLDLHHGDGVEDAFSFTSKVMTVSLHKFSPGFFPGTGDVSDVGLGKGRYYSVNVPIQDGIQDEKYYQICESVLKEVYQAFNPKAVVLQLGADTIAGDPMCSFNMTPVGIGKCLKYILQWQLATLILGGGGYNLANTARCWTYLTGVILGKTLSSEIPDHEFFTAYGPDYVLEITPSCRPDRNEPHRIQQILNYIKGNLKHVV
Procedure, shortened: (§1)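 Enzyme (HeLa nuclear extract or HDAC8, the latter expressed and purified in-house) preincubated 5 min with graded compound concentrations. Substrate added and run for 30 min at 37 °C, then stopped with a trypsin/TSA developer for 20 min at 37 °C. Fluorescence read at ex 390/em 460 nm. Inhibition was taken relative to control wells, IC50 by regression. Mean ± SD of ≥3 determinations.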

MDA-MB-231 = assay: Antiproliferative activity against human MDA-MB-231 cells after 48 hrs by MTT assay; type: functional, cell-based; details: MDA-MB-231, 48 h
HCT-116 = assay: Antiproliferative activity against human HCT116 cells after 48 hrs by MTT assay; type: functional, cell-based; details: HCT-116, 48 h
Histone deacetylase = assay: Inhibition of HDAC in human HeLa cell nuclear extract using fluorogenic Boc-Lys (acetyl)-AMC as substrate after 30 mins fluorescence assay; type: protein assay; procedure, shortened: as §1
A549 = assay: Antiproliferative activity against human A549 cells after 48 hrs by MTT assay; type: functional, cell-based; details: A549, 48 h

Row | SMILES | IC50 (Histone deacetylase 8) [µM] | IC50 (MDA-MB-231) [µM] | IC50 (HCT-116) [µM] | IC50 (Histone deacetylase) [µM] | IC50 (A549) [µM]
1 | O=C(COc1ccc(C[C@H](NC(=O)CCc2ccccc2)C(=O)Nc2ccccc2)cc1)NO | 0.151 | – | – | – | –
2 | CC(C)(C)OC(=O)N[C@@H](Cc1ccc(OCC(=O)NO)cc1)C(=O)Nc1ccccc1 | 0.227 | – | – | – | –
3 | N[C@@H](Cc1ccc(OCC(=O)NO)cc1)C(=O)Nc1ccccc1 | 0.467 | – | – | – | –
4 | O=C(COc1ccc(C[C@H](NC(=O)OCc2ccccc2)C(=O)Nc2ccccc2)cc1)NO | 0.197 | – | – | – | –
5 | COc1ccc(NC(=O)[C@H](Cc2ccc(OCC(=O)NO)cc2)NC(=O)OCc2ccccc2)cc1 | 0.12 | – | – | – | –
6 | O=C(COc1ccc(C[C@H](NC(=O)OCc2ccccc2)C(=O)Nc2cccc(Cl)c2)cc1)NO | 0.213 | – | – | – | –
7 | COc1ccc(NC(=O)[C@H](Cc2ccc(OCC(=O)NO)cc2)NC(=O)c2ccccc2)cc1 | 0.087 | 2.98 | 1.53 | 0.358 | 24
8 | COc1ccc(NC(=O)[C@H](Cc2ccc(OCC(=O)NO)cc2)NCc2ccccc2)cc1 | 1.18 | – | – | – | –
9 | COc1ccc(NC(=O)[C@H](Cc2ccc(OCC(=O)NO)cc2)NCCc2ccccc2)cc1 | 0.66 | – | – | – | –

Next, values leading:

Row | IC50 (Histone deacetylase 8) [µM] | IC50 (MDA-MB-231) [µM] | IC50 (HCT-116) [µM] | IC50 (Histone deacetylase) [µM] | IC50 (A549) [µM] | SMILES
10 | 0.063 | 22.3 | > 100 | 1.23 | > 100 | COc1ccc(NC(=O)[C@H](Cc2ccc(OCC(=O)NO)cc2)NC(=O)Cc2ccccc2)cc1
11 | 0.09 | 6.59 | 6.24 | 0.889 | 54.6 | COc1ccc(NC(=O)[C@H](Cc2ccc(OCC(=O)NO)cc2)NC(=O)CCc2ccccc2)cc1
12 | 0.086 | 14.3 | 57.3 | 1.32 | 97.2 | COc1ccc(NC(=O)[C@H](Cc2ccc(OCC(=O)NO)cc2)NC(=O)CCCc2ccccc2)cc1
13 | 0.922 | – | – | – | – | COc1ccc(NC(=O)[C@H](Cc2ccc(OCC(=O)NO)cc2)NCCCc2ccccc2)cc1
